Results published in ChEMBL document CHEMBL4373700, “Synthesis and Structure-Activity Relationship Correlations of Gnidimacrin Derivatives as Potent HIV-1 Inhibitors and HIV Latency Reversing Agents” (J Med Chem, 2019).
Activity calls are given as the source filed them. No cut-off for these calls is given here.

Experiments:
[1] = target: Protein kinase C beta type (Homo sapiens) (UniProt P05771); test: Agonist activity at Protein kinase C beta in human MT4 cells infected with HIV-1 NL4-3 assessed as inhibition of viral replication at 2 nM measured on day 3 post-infection in presence of PKCbeta antagonist enzastaurin by Nano-Glo luciferase assay; type: cell-based
Method in brief: (§1)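 Multicycle replication: MT4 cells (1 × 10^5 cells/mL) infected with HIV-1 NL4-3 NanoLuc-sec, 50 TCID50/well, with 0.6 nM or 2 nM PKC agonist, with or without enzastaurin at 0, 1/3 or 1 μM. Supernatant luciferase (Nano-Glo) read on day 3 post infection. Replication expressed relative to the no-compound control (100%). Duplicate assay.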

[2] = tested on: MT4; test: Cytotoxicity against human MT4 cells measured after 3 days by CytoTox-Glo assay; type: cell-based; conditions: mt4, 72 h
Method in brief: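 MT4 cells cultured with a range of compound concentrations for 3 days. Viability by CytoTox-Glo, run per the manufacturer's protocol. CC50 is the concentration causing a 50% drop in viability.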

[3] = Agonist activity at Protein kinase C in human MT4 cells infected with HIV-1 NL4-3 assessed as inhibition of viral replication measured on day 3 post-infection by Nano-Glo luciferase assay
[4] = target: Protein kinase C (PKC); test: Agonist activity at Protein kinase C in human U1 cells infected with HIV-1 NL4-3 assessed as induction of HIV-1 p24 production after 72 hrs by ELISA; type: cell-based
Method in brief: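 Latency model: U1 cells (2 × 10^5 cells/mL) incubated with a range of compound concentrations at 37 °C for 72 h. p24 in the supernatant measured by ELISA. EC50 is the concentration giving 50% of maximal p24 induction, from nonlinear regression.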

[5] = target: Protein kinase C beta type (Homo sapiens) (UniProt P05771); test: Agonist activity at Protein kinase C beta in human MT4 cells infected with HIV-1 NL4-3 assessed as inhibition of viral replication at 0.6 nM measured on day 3 post-infection by Nano-Glo luciferase assay relative to control; type: cell-based; method in brief: as §1
[6] = Half-life in Sprague-Dawley rat plasma at 0.05 mM measured up to 24 hrs by LCMS analysis; type: ADME, cell-free; conditions: 50 µM
Method in brief: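 Sprague Dawley rat plasma (sodium heparin) prewarmed 10 min at 37 °C. Compound added from 5 mM DMSO stock to a final 0.05 mM. Samples taken at 0, 0.5, 1, 2, 4, 6, 10 and 24 h, deproteinized with 2 volumes MeOH, centrifuged and filtered. Analysis by LCMS (C18, isocratic, ESI). Mean of three independent experiments.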

[7] = target: Protein kinase C beta type (Homo sapiens) (UniProt P05771); test: Agonist activity at Protein kinase C beta in human MT4 cells infected with HIV-1 NL4-3 assessed as inhibition of viral replication at 0.6 nM measured on day 3 post-infection in presence of PKCbeta antagonist enzastaurin by Nano-Glo luciferase assay; type: cell-based; method in brief: as §1
[8] = tested on: Human immunodeficiency virus 1; test: Antiviral activity against HIV 1 NL4-3 infected in human MT4 cells assessed as inhibition of replication treated 48 hrs post infection and measured on day 4 post infection by ELISA; type: functional; conditions: Human immunodeficiency virus 1, NL4-3, MT4

Protein kinase C beta type (Homo sapiens), sequence (P05771 2-671 limits assumed): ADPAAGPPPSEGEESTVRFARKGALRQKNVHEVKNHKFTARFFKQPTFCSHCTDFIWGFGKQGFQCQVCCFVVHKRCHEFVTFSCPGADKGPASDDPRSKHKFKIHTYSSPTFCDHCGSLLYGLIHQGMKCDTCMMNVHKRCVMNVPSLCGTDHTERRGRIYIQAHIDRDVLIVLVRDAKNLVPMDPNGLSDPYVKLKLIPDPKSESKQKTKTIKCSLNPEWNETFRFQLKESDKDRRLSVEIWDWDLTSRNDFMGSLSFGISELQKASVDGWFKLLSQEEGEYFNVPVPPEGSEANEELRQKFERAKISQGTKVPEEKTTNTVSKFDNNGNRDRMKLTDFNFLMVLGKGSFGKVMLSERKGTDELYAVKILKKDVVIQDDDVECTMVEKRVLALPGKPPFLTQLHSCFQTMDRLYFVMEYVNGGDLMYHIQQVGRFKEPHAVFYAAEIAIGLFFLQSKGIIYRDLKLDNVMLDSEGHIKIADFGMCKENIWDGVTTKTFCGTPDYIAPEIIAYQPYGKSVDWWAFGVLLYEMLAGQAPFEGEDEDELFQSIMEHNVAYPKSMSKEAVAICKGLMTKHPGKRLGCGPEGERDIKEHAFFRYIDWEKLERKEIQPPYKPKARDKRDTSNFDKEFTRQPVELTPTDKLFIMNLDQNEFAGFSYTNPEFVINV

SMILES | Activity [1] | CC50 [2] [nM] | IC50 [3] [nM] | EC50 [4] [nM] | inhibition [5] [%] | t1/2 [6] [h] | Activity [7] | IC90 [8] [nM]
C=C(C)[C@]12C[C@@H](COC(=O)c3ccccc3)[C@@]34OC5(O[C@@H]1[C@@H]3[C@@H]1O[C@]1(CO)[C@@H](O)[C@@]1(O)[C@H]4[C@H]([C@H](C)[C@@H]1OC(=O)c1ccncc1)[C@H](C)CCCCCC[C@H]5O)O2 | inactive | > 1 | 0.36 | 0.55 |  |  |  | 
C=C(C)[C@]12C[C@@H](COC(=O)c3ccccc3)[C@@]34OC5(O[C@@H]1[C@@H]3[C@@H]1O[C@]1(CO)[C@@H](O)[C@@]1(O)[C@H]4[C@H]([C@H](C)[C@@H]1OC(=O)c1ccccc1)[C@H](C)CCCCCC[C@H]5O)O2 |  | > 1 | 0.13 | 0.19 | 90 | 21.77 | inactive | 
C=C(C)[C@]12C[C@@H](COC(C)=O)[C@@]34OC5(O[C@@H]1[C@@H]3[C@@H]1O[C@]1(CO)[C@@H](O)[C@@]1(O)[C@H]4[C@H]([C@H](C)[C@@H]1OC(=O)c1ccccc1)[C@H](C)CCCCCC[C@H]5O)O2 |  |  |  |  |  |  |  | 0.4
C=C(C)[C@]12C[C@@H](COC(=O)c3ccccc3)[C@@]34OC5(O[C@@H]1[C@@H]3[C@@H]1O[C@]1(CO)[C@@H](O)[C@@]1(O)[C@H]4[C@H]([C@H](C)[C@@H]1OC(=O)c1ccccc1)[C@H](C)CCCCCCC5=O)O2 |  | > 1 | 0.14 | 0.6 |  | 21.65 |  | 
